Assays:
[1] = biological target: Histone-lysine N-methyltransferase EZH2 (Homo sapiens, UniProt Q15910); assay: Inhibition of human EZH2 using core histone as substrate incubated for 1 hr by fluorescence based assay
[2] = biological target: T1, Histone deacetylase (Homo sapiens) (UniProt Q13547+O15379+Q9UBN7+Q92769+Q9UQL6+Q8WUI4+Q9BY41+Q96DB2+P56524+Q9UKV0+Q969S8); assay: Inhibition of HDAC in human U937 cells assessed as Ac-H3 level at 50 uM incubated for 96 hrs by Western blot analysis (reference value: 1); assay type: cell-based; details: U-937
[3] = biological target: T1, Histone deacetylase (Homo sapiens); assay: Inhibition of HDAC in human U937 cells assessed as Ac-H3 level at 50 uM incubated for 120 hrs by Western blot analysis (reference value: 1); assay type: cell-based; details: U-937
Histone deacetylase 1 = Histone deacetylase 1 (Homo sapiens, UniProt Q13547); assay: Inhibition of human recombinant HDAC1 using AMC-K(Ac)GL as substrate by fluorescence based assay
Histone deacetylase 3 = Histone deacetylase 3 (Homo sapiens, UniProt O15379); assay: Inhibition of human recombinant HDAC3 using AMC-K(Ac)GL as substrate by fluorescence based assay
[4] = biological target: T2, Protein deacetylase HDAC6 (Homo sapiens, UniProt Q9UBN7); assay: Inhibition of human recombinant HDAC6 using AMC-K(Ac)GL as substrate by fluorescence based assay
T2 sequence (Q9UBN7 whole entry): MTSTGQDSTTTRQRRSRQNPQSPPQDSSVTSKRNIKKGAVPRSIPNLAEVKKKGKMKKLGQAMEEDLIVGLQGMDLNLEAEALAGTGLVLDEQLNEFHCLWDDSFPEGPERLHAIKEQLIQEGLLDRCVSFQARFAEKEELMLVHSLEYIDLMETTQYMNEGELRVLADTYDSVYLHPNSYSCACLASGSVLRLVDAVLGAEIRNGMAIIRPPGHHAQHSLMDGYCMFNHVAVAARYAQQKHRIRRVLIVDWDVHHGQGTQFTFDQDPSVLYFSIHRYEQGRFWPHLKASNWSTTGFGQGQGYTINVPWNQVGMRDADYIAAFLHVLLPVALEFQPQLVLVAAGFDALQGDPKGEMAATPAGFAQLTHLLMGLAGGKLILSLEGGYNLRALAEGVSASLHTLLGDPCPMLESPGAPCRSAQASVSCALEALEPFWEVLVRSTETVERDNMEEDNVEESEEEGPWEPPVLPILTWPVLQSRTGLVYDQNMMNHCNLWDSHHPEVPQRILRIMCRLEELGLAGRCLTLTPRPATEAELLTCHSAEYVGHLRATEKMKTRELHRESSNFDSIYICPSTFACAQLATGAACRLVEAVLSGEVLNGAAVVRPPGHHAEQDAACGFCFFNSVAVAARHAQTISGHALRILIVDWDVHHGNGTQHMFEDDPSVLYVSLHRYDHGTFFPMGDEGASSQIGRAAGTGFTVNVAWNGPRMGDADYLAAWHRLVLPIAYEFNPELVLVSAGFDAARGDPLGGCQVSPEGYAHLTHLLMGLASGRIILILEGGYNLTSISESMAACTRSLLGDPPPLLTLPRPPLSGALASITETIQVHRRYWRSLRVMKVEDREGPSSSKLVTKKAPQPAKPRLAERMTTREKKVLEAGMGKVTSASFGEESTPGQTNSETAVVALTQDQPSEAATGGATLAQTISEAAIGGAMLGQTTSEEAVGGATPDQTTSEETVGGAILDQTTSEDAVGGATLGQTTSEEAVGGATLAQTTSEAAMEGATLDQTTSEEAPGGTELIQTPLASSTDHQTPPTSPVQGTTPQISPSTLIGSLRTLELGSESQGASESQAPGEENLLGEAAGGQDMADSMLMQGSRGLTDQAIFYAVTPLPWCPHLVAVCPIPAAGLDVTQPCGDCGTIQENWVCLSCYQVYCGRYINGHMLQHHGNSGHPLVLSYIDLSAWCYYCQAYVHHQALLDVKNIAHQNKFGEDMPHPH

U-937 [5] = assay: Cytotoxicity against human U937 cells assessed as reduction in cell viability at 25 uM incubated for 96 hrs by CellTiter-Glo Luminescent cell viability assay relative to control; assay type: functional; details: U-937, 96 h
Outline: (§1)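 Viability of U937 (5–25 μM) and RH4 (5–35 μM) cells after 48, 72 and 96 h of treatment at increasing concentrations.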

[6] = Cytotoxicity against human RH4 cells assessed as reduction in cell viability at 35 uM incubated for 96 hrs by CellTiter-Glo Luminescent cell viability assay relative to control; assay type: functional; details: Rh4, 96 h; outline: as §1
THP-1 = assay: Cytotoxicity against human THP1 cells assessed as reduction in cell viability incubated for 72 hrs by CellTiter-Glo Luminescent cell viability assay; assay type: functional, cell-based; details: THP-1, 72 h
Outline: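 Antiproliferative IC50 after 72 h of treatment. Values are means of three independent experiments, each measured in triplicate, ± SD.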

U-937 [7] = assay: Induction of apoptosis in human U937 cells assessed as viable cells at 10 uM incubated for 72 hrs by annexin V-FITC staining based flow cytometry (reference value: 95.4 %); assay type: functional; details: U-937, 72 h, read-out: Activity
U-937 [8] = assay: Induction of apoptosis in human U937 cells assessed as late apoptotic cells at 10 uM incubated for 72 hrs by annexin V-FITC staining based flow cytometry (reference value: 0.7 %); assay type: functional
[9] = Cell cycle arrest in human RH4 cells assessed as G0/G1 accumulation at 14 uM incubated for 72 hrs by propidium iodide staining based flow cytometry (reference value: 46.2 %); assay type: functional
[10] = Cell cycle arrest in human RH4 cells assessed as subG1 accumulation at 14 uM incubated for 72 hrs by propidium iodide staining based flow cytometry (reference value: 1.9 %); assay type: functional
[11] = Cell cycle arrest in human RH4 cells assessed as subG1 accumulation at 28 uM incubated for 72 hrs by propidium iodide staining based flow cytometry (reference value: 1.9 %); assay type: functional
[12] = Induction of apoptosis in human RH4 cells assessed as viable cells at 14 uM incubated for 72 hrs by annexin V-FITC staining based flow cytometry (reference value: 86.6 %); assay type: functional; details: Rh4, 72 h, read-out: Activity
[13] = Induction of apoptosis in human RH4 cells assessed as early apoptotic cells at 14 uM incubated for 72 hrs by annexin V-FITC staining based flow cytometry (reference value: 10.8 %); assay type: functional
[14] = Induction of apoptosis in human RH4 cells assessed as late apoptotic cells at 14 uM incubated for 72 hrs by annexin V-FITC staining based flow cytometry (reference value: 2.1 %); assay type: functional
[15] = Induction of apoptosis in human RH4 cells assessed as viable cells at 28 uM incubated for 72 hrs by annexin V-FITC staining based flow cytometry (reference value: 86.6 %); assay type: functional; details: Rh4, 72 h, read-out: Activity
[16] = Induction of apoptosis in human RH4 cells assessed as necrotic cells at 28 uM incubated for 72 hrs by annexin V-FITC staining based flow cytometry (reference value: 0.4 %); assay type: functional

Chain of Histone-lysine N-methyltransferase EZH2 (Q15910 whole entry): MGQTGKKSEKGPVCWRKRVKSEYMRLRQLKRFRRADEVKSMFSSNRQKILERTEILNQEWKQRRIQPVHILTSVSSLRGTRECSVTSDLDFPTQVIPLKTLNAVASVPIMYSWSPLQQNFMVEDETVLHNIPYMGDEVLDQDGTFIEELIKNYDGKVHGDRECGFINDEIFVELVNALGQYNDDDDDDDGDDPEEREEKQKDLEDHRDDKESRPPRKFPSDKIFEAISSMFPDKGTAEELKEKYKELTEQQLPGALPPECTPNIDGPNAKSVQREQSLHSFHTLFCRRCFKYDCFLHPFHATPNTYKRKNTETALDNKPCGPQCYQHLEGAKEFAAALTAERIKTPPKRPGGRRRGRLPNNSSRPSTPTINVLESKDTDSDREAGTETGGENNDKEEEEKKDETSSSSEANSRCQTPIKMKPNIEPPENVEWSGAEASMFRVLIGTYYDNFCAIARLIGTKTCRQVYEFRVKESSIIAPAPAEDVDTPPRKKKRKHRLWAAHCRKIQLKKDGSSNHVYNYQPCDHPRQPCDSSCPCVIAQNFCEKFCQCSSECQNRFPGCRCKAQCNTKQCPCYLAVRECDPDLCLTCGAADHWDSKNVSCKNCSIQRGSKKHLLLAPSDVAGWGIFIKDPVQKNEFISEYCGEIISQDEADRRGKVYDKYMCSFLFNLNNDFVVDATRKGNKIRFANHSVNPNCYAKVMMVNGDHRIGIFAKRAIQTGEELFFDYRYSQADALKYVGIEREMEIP
Chain of Histone deacetylase 3 (O15379 whole entry): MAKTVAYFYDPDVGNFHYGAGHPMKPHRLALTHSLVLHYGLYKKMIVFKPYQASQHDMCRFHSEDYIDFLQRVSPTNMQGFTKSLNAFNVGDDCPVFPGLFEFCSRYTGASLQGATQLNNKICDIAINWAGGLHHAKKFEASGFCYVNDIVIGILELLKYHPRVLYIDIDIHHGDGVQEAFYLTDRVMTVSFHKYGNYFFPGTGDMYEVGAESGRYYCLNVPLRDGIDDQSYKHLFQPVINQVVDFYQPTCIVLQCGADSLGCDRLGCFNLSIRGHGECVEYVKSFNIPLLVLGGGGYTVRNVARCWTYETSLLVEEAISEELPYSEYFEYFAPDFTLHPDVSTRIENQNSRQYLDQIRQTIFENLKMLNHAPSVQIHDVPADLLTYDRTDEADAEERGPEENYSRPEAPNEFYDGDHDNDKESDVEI
Chain of Histone deacetylase 1 (Q13547 whole entry): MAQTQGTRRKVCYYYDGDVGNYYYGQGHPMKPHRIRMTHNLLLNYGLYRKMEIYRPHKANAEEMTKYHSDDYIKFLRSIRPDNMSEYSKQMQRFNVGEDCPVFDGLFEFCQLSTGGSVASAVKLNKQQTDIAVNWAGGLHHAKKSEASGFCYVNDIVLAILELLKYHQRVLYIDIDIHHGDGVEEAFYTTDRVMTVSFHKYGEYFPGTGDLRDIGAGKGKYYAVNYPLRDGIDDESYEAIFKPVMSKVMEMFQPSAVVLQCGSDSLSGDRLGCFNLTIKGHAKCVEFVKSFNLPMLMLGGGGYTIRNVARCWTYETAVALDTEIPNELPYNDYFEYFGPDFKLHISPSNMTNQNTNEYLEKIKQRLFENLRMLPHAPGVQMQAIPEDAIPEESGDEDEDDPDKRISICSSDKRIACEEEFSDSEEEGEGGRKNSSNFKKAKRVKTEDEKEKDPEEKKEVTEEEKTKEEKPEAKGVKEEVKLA

Structure (SMILES)	IC50 [1] [µM]	fold change (FC) [2]	fold change (FC) [3]	IC50 (Histone deacetylase 1) [µM]	IC50 (Histone deacetylase 3) [µM]	IC50 [4] [µM]	inhibition at 25 µM (U-937 [5]) [%]	inhibition at 35 µM [6] [%]	IC50 (THP-1) [µM]	viability at 10 µM (U-937 [7]) [%]	Activity (U-937 [8]) [%]	Activity [9] [%]	Activity [10] [%]	Activity [11] [%]	viability at 14 µM [12] [%]	Activity [13] [%]	Activity [14] [%]	viability at 28 µM [15] [%]	Activity [16] [%]
Cc1cc(C)c(CNC(=O)c2cc(C)n(-c3ccccc3)c2C)c(=O)[nH]1	5.78	1.4	0.7	–	–	–	–	–	–	–	–	–	–	–	–	–	–	–	–
Cc1cc(C)c(CNC(=O)c2cc(C)n(-c3cccc(NC(=O)CCCCCCC(=O)NO)c3)c2C)c(=O)[nH]1	7.37	–	–	0.43	0.45	0.005	90	90	12	95	0.7	47.2	3.8	28.1	82.5	13.8	3.2	68.7	0.4
